In ChEMBL document CHEMBL3244228, “Synthesis and biological properties of 2-, 5-, and 6-fluoronorepinephrines” (J Med Chem, 1979) one finds Activity and EC50 data, which are given here for four compounds.

Usually pEC50 stands for the EC50 on a negative log10 scale, so that one unit is a factor of ten. One may read the EC50 as the midpoint of the concentration-response curve.

The species named for experiment [1] is Cavia porcellus. Kind of experiment: Agonist activity at alpha-adrenergic receptor in Hartley guinea pig aorta assessed as maximal contraction in presence of alpha-adrenergic receptor antagonist phentolamine. It counts as tissue-based.
Experiment [2] can be described thus: Agonist activity at alpha-adrenergic receptor in Hartley guinea pig aorta assessed as maximal contraction. It counts as tissue-based, Cavia porcellus. The method, boiled down: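 Aortic strip from 250-300 g male Hartley guinea pigs, in 10 mL Tyrode's solution at 37 °C aerated with 95% O2/5% CO2. Full concentration range, 0.1 to 100 μM. Response is percent of maximal contraction (largest contraction per dose relative to the maximum for (±)-NE). EC50 ± SD estimated from eight dose-response curves.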

Experiment [3] deals with Adrenergic receptor alpha. Kind of experiment: Agonist activity at alpha-adrenergic receptor in Sprague-Dawley rat cerebral cortex assessed as [3H]cAMP accumulation by liquid scintillation spectroscopy in presence of propranolol. It counts as functional, tissue-based. The method, boiled down: (§1)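 Male Sprague-Dawley rat cerebral cortical slices (260 μm, cross-chopped) are preincubated 15 min in Krebs-Ringer bicarbonate glucose buffer, labelled 40 min at 37 °C with adenine (30 μM) plus [3H]adenine, then equilibrated 5 min. Amines are applied at 1 to 100 μM for 10 min, with propranolol 10 μM for α responses and phentolamine 10 μM for β responses. Cyclic [3H]AMP is isolated from TCA extracts on a double column, corrected for carrier recovery and reported as percent conversion. EC50 from six dose-response curves.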

The species named for experiment [4] is Cavia porcellus. Kind of experiment: Agonist activity at beta-adrenergic receptor in Hartley guinea pig atria assessed as maximal increase in contraction rate in presence of beta-adrenergic receptor antagonist propranolol.
For experiment [5], the species on record is Cavia porcellus. Kind of experiment: Agonist activity at beta-adrenergic receptor in Hartley guinea pig atria assessed as maximal increase in contraction rate in presence of alpha-adrenergic receptor antagonist phentolamine.
Experiment [6] addresses Adrenergic receptor alpha. Kind of experiment: Displacement of [3H]WB4101 from alpha-adrenergic receptor in Sprague-Dawley rat cerebral cortical membrane.
Experiment [7] is described as follows: Agonist activity at beta-adrenergic receptor in Hartley guinea pig atria assessed as maximal increase in contraction rate. Also noted: species or system Cavia porcellus. The procedure, abridged:
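Atria from 250-300 g male Hartley guinea pigs, bathed in 10 mL Tyrode's at 37 °C under 95% O2/5% CO2, dosed at 0.1 to 100 μM. Contraction rate read 60 s after each dose against the pre-experiment rate and expressed as percent of the maximal increase given by (±)-NE. EC50 ± SD from eight dose-response curves.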

Experiment [8] concerns the target Adrenergic receptor alpha (Rattus norvegicus) (UniProt P15823+P23944+P43140+P22086+P19328+P22909). Kind of experiment: Agonist activity at alpha-adrenergic receptor in Sprague-Dawley rat cerebral cortex assessed as [3H]cAMP accumulation by liquid scintillation spectroscopy in presence of propranolol and phentolamine. It counts as functional, tissue-based. (Cyclic AMP is a second messenger, typically raised through Gs and lowered through Gi signalling.)

For experiment [9], the species on record is Cavia porcellus. Kind of experiment: Agonist activity at alpha-adrenergic receptor in Hartley guinea pig aorta assessed as maximal contraction in presence of beta-adrenergic receptor antagonist propranolol. It counts as tissue-based.
Experiment [10] can be described thus: Agonist activity at beta-adrenergic receptor in Hartley guinea pig ileum assessed as maximal relaxation. It counts as tissue-based. As to conditions: Cavia porcellus.
The target of experiment [11] is T1, Adrenergic receptor beta (Rattus norvegicus, UniProt P18090+P10608+P26255). Kind of experiment: Displacement of [3H]dihydroalprenolol from beta-adrenergic receptor in Sprague-Dawley rat cerebral cortical membrane.
The target of experiment [12] is T1, Adrenergic receptor beta. Kind of experiment: Agonist activity at beta-adrenergic receptor in Sprague-Dawley rat cerebral cortex assessed as [3H]cAMP accumulation by liquid scintillation spectroscopy in presence of phentolamine. It counts as functional, tissue-based. The method, boiled down:
as §1

pEC50: −log10 of the molar value. Activity calls are given as the source filed them. The calls are words filed in the database; no cut-off is given here.

As to `Cl.NCC(O)c1ccc(O)c(O)c1F` (racemic), the outcome in the experiment listed under Cavia porcellus [1] and in the experiment filed under Cavia porcellus [4] was inactive. For the same compound, the pEC50 in experiment [2] is 3.96; in experiment [7], 6.22. Besides, the EC50 in [3] and in experiment [6] was above 100 µM in each case. Also, the result (in the experiment listed under Cavia porcellus [5]; in [8]; in the experiment filed under Cavia porcellus [9]) was Active.

With `NCC(O)c1ccc(O)c(O)c1` (configuration not stated), the negative logarithm of the EC50 (pEC50) was 4.81 in experiment [10], 5.59 in experiment [2] and 6.15 in [7].

Take `Cl.NCC(O)c1cc(O)c(O)cc1F` (racemic): the outcome (in the experiment listed under Cavia porcellus [1]; in the experiment filed under Cavia porcellus [4]; in experiment [8]) was inactive. Also, the negative-log EC50 (pEC50) in experiment [2] is 5.60; in [7], 4.14. Also, the EC50 in experiment [3] is 5 µM; in experiment [6] it was 3 µM. Further, the outcome in the experiment listed under Cavia porcellus [5] and in the experiment filed under Cavia porcellus [9] was Active.

In the case of `Cl.NCC(O)c1cc(O)c(O)c(F)c1` (racemic), the outcome in the experiment filed under Cavia porcellus [1] and in the experiment listed under Cavia porcellus [4] was inactive. For the same compound, the pEC50 in [10] was 4.36; in experiment [2], 5.62; in experiment [7], 6.96. Besides, the EC50 in [3] was 5 µM; on Adrenergic receptor beta [11] it was 4 µM; in experiment [6] it was 15 µM; on Adrenergic receptor beta [12], 2 µM. Also, the result in the experiment listed under Cavia porcellus [5] and in the experiment filed under Cavia porcellus [9] was Active.
